Data taken from ChEMBL document CHEMBL1629660, “Pharmacodynamics of tigecycline against phenotypically diverse Staphylococcus aureus isolates in a murine thigh model” (Antimicrob Agents Chemother, 2009).

What was measured:
[1] = Cmax in neutropenic ICR mouse infected with Staphylococcus aureus ATCC 29213 at 50 mg/kg, sc by HPLC; type: ADME, organism-based; design: dose 50 mg/kg, route subcutaneous; conditions: in vivo
In short: (§1)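 Neutropenic female ICR mice (cyclophosphamide 150 and 100 mg/kg ip, 4 days and 1 day before inoculation), both thighs inoculated im with ~10^7 CFU/ml of ATCC 29213. Single sc doses of 50, 25, 12.5 or 6.25 mg/kg. Cardiac blood taken from groups of six at 8–12 times over 0.5–24 h. Serum measured by HPLC (linear 0.05–5 µg/ml). Two-compartment fit by nonlinear least squares; AUC by trapezoidal rule.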

[2] = Tmax in neutropenic ICR mouse infected with Staphylococcus aureus ATCC 29213 at 12.5 mg/kg, sc by HPLC; type: ADME, organism-based; design: dose 12.5 mg/kg, route subcutaneous; conditions: in vivo; in short: as §1
[3] = AUC (0 to 24 hrs) in neutropenic ICR mouse infected with Staphylococcus aureus ATCC 29213 at 50 mg/kg, sc by HPLC; type: ADME, organism-based; design: time < 24 hr, dose 50 mg/kg, route subcutaneous; conditions: plasma; in short: as §1
[4] = AUC (0 to 24 hrs) in neutropenic ICR mouse infected with Staphylococcus aureus ATCC 29213 at 25 mg/kg, sc by HPLC; type: ADME, organism-based; design: time < 24 hr, dose 25 mg/kg, route subcutaneous; conditions: plasma; in short: as §1
[5] = Elimination half life in neutropenic ICR mouse infected with methicillin-sensitive Staphylococcus aureus ATCC 29213 at 50 mg/kg, sc by HPLC; type: ADME, organism-based; design: dose 50 mg/kg, route subcutaneous; conditions: in vivo, read-out: beta t1/2 (converted); in short: as §1
[6] = Elimination half life in neutropenic ICR mouse infected with methicillin-sensitive Staphylococcus aureus ATCC 29213 at 25 mg/kg, sc by HPLC; type: ADME, organism-based; design: dose 25 mg/kg, route subcutaneous; conditions: in vivo, read-out: beta t1/2 (converted); in short: as §1
Serum = experiment: fAUC in serum of methicillin-sensitive Staphylococcus aureus ATCC 29213-infected neutropenic ICR mouse at 1.56 to 400 mg/kg, sc by HPLC; type: ADME, organism-based; design: dose 1.56-400 mg/kg, route subcutaneous; conditions: in vivo
Staphylococcus aureus [7] = experiment: Antimicrobial activity against hospital-acquired methicillin-resistant Staphylococcus aureus isolate 56 infected in neutropenic ICR mouse assessed as decrease in bacterial density at 1.56 to 400 mg/kg, sc after 24 hrs; type: functional; conditions: dose mg/kg 1.56-400; route subcutaneous
In short: (§2)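 Female ICR mice (~25 g) made neutropenic with cyclophosphamide 150 and 100 mg/kg ip, 4 and 1 days before infection. Each thigh inoculated im with 0.1 ml of ~10^7 CFU/ml from an overnight subculture. Tigecycline sc (0.2 ml) given 2 h later as single or multiple doses of 1.56–50 mg/kg, 1.56–400 mg/kg/day, 3 mice/group. Saline-injected controls. Thighs harvested at 24 h, homogenized in saline, plated on blood agar; log10 CFU change vs 0-h controls.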

[8] = fAUC/MIC in methicillin-sensitive Staphylococcus aureus ATCC 29213-infected neutropenic ICR mouse at 80% effective exposure index; type: functional
In short: (§3)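 fT>MIC, fCmax/MIC and fAUC/MIC were built from the serum pharmacokinetics, protein binding, modal broth-microdilution MIC (triplicate, CLSI) and 24-h thigh CFU change. Each index was fit to a sigmoidal Emax model. EI50, EI80 and stasis exposures were taken from each isolate's curve.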

[9] = fAUC/MIC in hospital-acquired methicillin-resistant Staphylococcus aureus isolate 56-infected neutropenic ICR mouse at 80% effective exposure index; type: functional
In short: (§4)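 Single-dose serum PK in infected neutropenic mice (sc 6.25–50 mg/kg; HPLC; two-compartment fit; AUC by trapezoidal rule; lower doses simulated). Free fraction from ultrafiltration of spiked mouse serum, in triplicate. Free exposures divided by modal MIC and plotted against 24-h log10 CFU change with a sigmoidal Emax model; EI50, EI80 and stasis values read from the fitted curves.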

[10] = fAUC/MIC in community acquired methicillin-resistant Staphylococcus aureus isolate 144-infected neutropenic ICR mouse at 80% effective exposure index; type: functional; in short: as §4
[11] = fAUC/MIC in community acquired methicillin-resistant Staphylococcus aureus isolate 147-infected neutropenic ICR mouse at 80% effective exposure index; type: functional; in short: as §4
[12] = fAUC/MIC in community acquired methicillin-resistant Staphylococcus aureus isolate 156-infected neutropenic ICR mouse at 80% effective exposure index; type: functional; in short: as §4
[13] = fAUC/MIC in community acquired methicillin-resistant Staphylococcus aureus isolate 144-infected neutropenic ICR mouse at 50% effective exposure index; type: functional; in short: as §4
[14] = fAUC/MIC in community acquired methicillin-resistant Staphylococcus aureus isolate 156-infected neutropenic ICR mouse at 50% effective exposure index; type: functional; in short: as §4
[15] = fAUC/MIC in methicillin-sensitive Staphylococcus aureus ATCC 29213-infected neutropenic ICR mouse at stasis dose; type: functional; in short: as §3
Staphylococcus aureus [16] = experiment: Antimicrobial activity against hospital-acquired methicillin-resistant Staphylococcus aureus isolate 152 infected in neutropenic ICR mouse assessed as change in bacterial load after 24 hrs; type: functional; in short: as §2
Staphylococcus aureus [17] = experiment: Antimicrobial activity against community acquired methicillin-resistant Staphylococcus aureus isolate 147 infected in neutropenic ICR mouse assessed as change in bacterial load after 24 hrs; type: functional; in short: as §2
Staphylococcus aureus [18] = experiment: Antimicrobial activity against community acquired methicillin-resistant Staphylococcus aureus isolate 156 infected in immunocompetent ICR mouse assessed as reduction in bacterial load at […] after 24 hrs; type: functional
In short: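 Non-neutropenic ICR mice (no cyclophosphamide). Each thigh inoculated im with 0.1 ml of ~10^8 CFU/ml. Tigecycline given sc once daily at 1.56, 3.13, 6.25 or 12.5 mg/kg starting 2 h post-infection, 3 mice/group. Thighs harvested at 24 h, homogenized, plated on blood agar; log10 CFU change vs 0-h controls.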

Staphylococcus aureus [19] = experiment: Antimicrobial activity against community acquired methicillin-resistant Staphylococcus aureus isolate 156 infected in neutropenic ICR mouse assessed as change in bacterial load at 6.25 […] after 24 hrs; type: functional; in short: as §2
Acinetobacter baumannii [20] = experiment: Antimicrobial activity against carbapenem-intermediate,-resistant Acinetobacter baumannii assessed as decrease in bacterial count at 0.7 times of MIC after 24 hrs by time kill analysis; type: functional
Acinetobacter baumannii [21] = experiment: Antimicrobial activity against carbapenem-intermediate,-resistant Acinetobacter baumannii assessed as decrease in bacterial count at 0.8 times of MIC after 48 hrs by time kill analysis; type: functional
[22] = r2 of fT>MIC in methicillin-sensitive Staphylococcus aureus ATCC 25923-infected neutropenic ICR mouse
[23] = r2 of fAUC/MIC in hospital-acquired methicillin-resistant Staphylococcus aureus isolate 56-infected neutropenic ICR mouse
[24] = r2 for fT>MIC in community acquired methicillin-resistant Staphylococcus aureus isolate 156-infected neutropenic ICR mouse
[25] = r2 of fCmax/MIC in hospital-acquired methicillin-resistant Staphylococcus aureus isolate 56-infected neutropenic ICR mouse
[26] = r2 of fCmax/MIC in hospital-acquired methicillin-resistant Staphylococcus aureus isolate 152-infected neutropenic ICR mouse
[27] = Protein binding in methicillin-sensitive Staphylococcus aureus ATCC 29213-infected neutropenic ICR mouse serum at 6 µg/ml by HPLC; conditions: read-out: PB (converted)

Which Cmax [1] does the source give for `CN(C)c1cc(NC(=O)CNC(C)(C)C)c(O)c2c1C[C@H]1C[C@H]3[C@H](N(C)C)C(O)=C(C(N)=O)C(=O)[C@@]3(O)C(O)=C1C2=O` [TIGECYCLINE] here?
The Cmax was 12200 ng/mL.

And the Tmax [2]?
The Tmax was 27 min.

What about the AUC(0-t) at 24 h [3] of the same compound?
Its AUC(0-t) at 24 h is 49200 ng·h/mL.

What about the AUC(0-t) at 24 h [4] of the same compound?
Its AUC(0-t) at 24 h is 25200 ng·h/mL.

What about the half-life [5] of the same compound?
The half-life was 442 min.

What about the half-life [6] of the same compound?
The half-life was 708 min.

What about the fAUC (Serum) of the same compound?
The fAUC was 0.2 µg·h/mL.

And the CFU (Staphylococcus aureus [7])?
Its CFU is 1.5.

What about the fAUC/MIC [8] of the same compound?
Its fAUC/MIC is 4.1.

What about the fAUC/MIC [9] of the same compound?
The fAUC/MIC was 4.2.

And the fAUC/MIC [10]?
Its fAUC/MIC is 3.2.

What about the fAUC/MIC [11] of the same compound?
The fAUC/MIC was 3.5.

What about the fAUC/MIC [12] of the same compound?
The fAUC/MIC was 13.

And the fAUC/MIC [13]?
Its fAUC/MIC is 2.2.

What about the fAUC/MIC [14] of the same compound?
Its fAUC/MIC is 5.1.

And the fAUC/MIC [15]?
The fAUC/MIC was 0.5.

And the log10CFU/ml (Staphylococcus aureus [16])?
The log10CFU/ml was 1.8.

What about the log10CFU/ml (Staphylococcus aureus [17]) of the same compound?
The log10CFU/ml was 1.8.

And the log10cfu (Staphylococcus aureus [18])?
The log10cfu was 1.8.

What about the log10CFU/ml (Staphylococcus aureus [19]) of the same compound?
The log10CFU/ml was 0.1.

What about the log10cfu (Acinetobacter baumannii [20]) of the same compound?
Its log10cfu is 2.

And the log10cfu (Acinetobacter baumannii [21])?
Its log10cfu is 3.5.

What about the r2 [22] of the same compound?
Its r2 is 0.872%.

And the r2 [23]?
Its r2 is 0.957.

And the r2 [24]?
The r2 was 0.894%.

And the r2 [25]?
Its r2 is 0.704.

What about the r2 [26] of the same compound?
The r2 was 0.953.

And the fraction unbound [27]?
The fraction unbound was 0.069.
